Test results from ChEMBL document CHEMBL1143736, “Synthesis and antimycobacterial activity of 4-(5-substituted-1,3,4-oxadiazol-2-yl)pyridines” (Bioorg Med Chem, 2007).
In brackets after ≈: the same amount, converted by molar mass.

What was measured:
Type in all cases: functional
[1] = system: Mycobacterium tuberculosis; experiment: Antimycobacterial activity against streptomycin, isoniazid, ethambutol-resistant Mycobacterium tuberculosis CIBIN 112 isolates
Summary of the method: (§1)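 Modified microplate Alamar Blue assay (MABA). Inoculum came from a log-phase culture matched to McFarland 1, diluted 1:50 in Middlebrook 7H9 to 6 × 10^6 CFU/mL, and prepared just before inoculation.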

[2] = system: Mycobacterium tuberculosis; experiment: Antimycobacterial activity against streptomycin and isoniazid-resistant Mycobacterium tuberculosis CIBIN 675 isolates; summary of the method: as §1
[3] = system: Mycobacterium tuberculosis; experiment: Antimycobacterial activity against streptomycin, isoniazid, rifampicin, pyrazinamide-resistant Mycobacterium tuberculosis CIBIN 234 isolates; summary of the method: as §1

**Q.** `CC[C@@H](CO)NCCN[C@@H](CC)CO` [ETHAMBUTOL] was tested. Which MIC [1] did it give?
**A.** 78.3 µM (≈ 16 µg/mL)

**Q.** `CN(C)c1ccc(-c2nnc(-c3ccncc3)o2)cc1` was tested. Which MIC [2] did it give?
**A.** 30 µM

**Q.** What about the MIC [3] of the same molecule?
**A.** 30 µM (≈ 8 µg/mL)

**Q.** What about the MIC [1] of the same molecule?
**A.** 30 µM (≈ 8 µg/mL)

**Q.** Which MIC [2] does the source give for `CO[C@H]1/C=C/O[C@@]2(C)Oc3c(C)c(O)c4c(O)c(c(/C=N/N5CCN(C)CC5)c(O)c4c3C2=O)NC(=O)/C(C)=C\C=C\[C@H](C)[C@H](O)[C@@H](C)[C@@H](O)[C@@H](C)[C@H](OC(C)=O)[C@@H]1C` [RIFAMPIN] here?
**A.** 0.94 µM

**Q.** What about the MIC [3] of the same molecule?
**A.** 122 µM (≈ 100 µg/mL)

**Q.** What about the MIC [1] of the same molecule?
**A.** 3.79 µM (≈ 3.12 µg/mL)

**Q.** For `c1cc(-c2nnc(-c3ccncc3)o2)ccn1`, which MIC [2] is on record?
**A.** 35.7 µM

**Q.** What about the MIC [3] of the same molecule?
**A.** 35.7 µM (≈ 8.01 µg/mL)

**Q.** What about the MIC [1] of the same molecule?
**A.** 35.7 µM (≈ 8.01 µg/mL)

**Q.** Which results are given for `FC(F)(F)c1nnc(-c2ccncc2)o1`?
**A.** MIC [2]: 37.2 µM; MIC [3]: 37.2 µM (≈ 8.01 µg/mL); MIC [1]: 37.2 µM (≈ 8.01 µg/mL)

**Q.** What does the source list for `CN[C@@H]1[C@H](O[C@H]2[C@H](O[C@H]3[C@H](O)[C@@H](O)[C@H](N=C(N)N)[C@@H](O)[C@@H]3N=C(N)N)O[C@@H](C)[C@]2(O)C=O)O[C@@H](CO)[C@H](O)[C@H]1O` (stereo in doubt) [STREPTOMYCIN]?
**A.** MIC [2]: 6.87 µM; MIC [3]: 55 µM (≈ 32 µg/mL); MIC [1]: 55 µM (≈ 32 µg/mL)

**Q.** `O=[N+]([O-])c1ccccc1-c1nnc(-c2ccncc2)o1` was tested. Which MIC [2] did it give?
**A.** 29.9 µM

**Q.** What about the MIC [3] of the same molecule?
**A.** 29.9 µM (≈ 8.01 µg/mL)

**Q.** What about the MIC [1] of the same molecule?
**A.** 29.9 µM (≈ 8.01 µg/mL)

**Q.** Which results are given for `O=[N+]([O-])c1ccc(-c2nnc(-c3ccncc3)o2)cc1`?
**A.** MIC [2]: 29.9 µM; MIC [3]: 29.9 µM (≈ 8.01 µg/mL); MIC [1]: 29.9 µM (≈ 8.01 µg/mL)

**Q.** Which results are given for `CCCCCCCCCCCCCCCCCc1nnc(-c2ccncc2)o1`?
**A.** MIC [2]: 10.4 µM; MIC [3]: 20.8 µM (≈ 8 µg/mL); MIC [1]: 2.59 µM (≈ 0.999 µg/mL)

**Q.** `CCCCCCCCCCCCCCCc1nnc(-c2ccncc2)o1` was tested. Which MIC [2] did it give?
**A.** 11.2 µM

**Q.** And the MIC [3]?
**A.** 22.4 µM (≈ 8 µg/mL)

**Q.** What about the MIC [1] of the same molecule?
**A.** 2.8 µM (≈ 1 µg/mL)

**Q.** Which results are given for `c1ccc(-c2nnc(-c3ccncc3)o2)cc1`?
**A.** MIC [2]: 35.9 mg/L; MIC [3]: 35.9 µM (≈ 8.01 µg/mL); MIC [1]: 35.9 µM (≈ 8.01 µg/mL)

**Q.** Which results are given for `NNC(=O)c1ccncc1` [ISONIAZID]?
**A.** MIC [2]: 29.2 µM; MIC [3]: 58.4 µM (≈ 8.01 µg/mL); MIC [1]: 29.2 µM (≈ 4 µg/mL)

**Q.** Which results are given for `Cc1nnc(-c2ccncc2)o1`?
**A.** MIC [2]: 49.7 µM; MIC [3]: 49.7 µM (≈ 8.01 µg/mL); MIC [1]: 49.7 µM (≈ 8.01 µg/mL)

**Q.** How did the MIC [2] turn out when `O=[N+]([O-])c1cc(-c2nnc(-c3ccncc3)o2)cc([N+](=O)[O-])c1` was run?
**A.** 25.5 µM

**Q.** What about the MIC [3] of the same molecule?
**A.** 25.5 µM (≈ 8 µg/mL)

**Q.** What about the MIC [1] of the same molecule?
**A.** 12.8 µM (≈ 4 µg/mL)

**Q.** Which results are given for `COc1cc(-c2nnc(-c3ccncc3)o2)cc(OC)c1OC`?
**A.** MIC [2]: 28.2 µM; MIC [3]: 28.2 µM (≈ 8.85 µg/mL); MIC [1]: 14.1 µM (≈ 4.42 µg/mL)

**Q.** With `ClCc1nnc(-c2ccncc2)o1` as the molecule, how does the MIC [2] read?
**A.** 41 µM

**Q.** What about the MIC [3] of the same molecule?
**A.** 41 µM (≈ 8.03 µg/mL)

**Q.** What about the MIC [1] of the same molecule?
**A.** 41 µM (≈ 8.03 µg/mL)
